In ChEMBL document CHEMBL1789904, “Imaging of Plasmodium liver stages to drive next-generation antimalarial drug discovery” (Science, 2011):

Test system: Plasmodium yoelii
Experiment: NOVARTIS: Antimalarial liver stage activity measured as reduction in Plasmodium yoelii schizont area in HepG2-A16-CD81 cells by immuno-fluorescence, and median schizont size at 10uM compound concentration
Assay type: functional, organism-based
Details: for IC50: Plasmodium yoelii, HepG2-A16-CD81
Summary of the method: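 Host and parasite nuclei stained with Hoechst 33342, parasites with αPyHSP70 antibody; 25 images per well by high-content imaging; median parasite (schizont) area measured by automated image analysis, ~50 schizonts per experiment, two or more independent experiments.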

SMILES | Schizont size [um] | IC50 [nM]
O=C1c2ccccc2-n2c1nc1ccccc1c2=O [TRYPTANTHRIN] | 89.55 | 225
COc1ccc2nc(C)cc(Nc3ccc(Cl)c(Cl)c3)c2c1 | 39.25 | 438
Cc1nc2ccccc2c(=O)n1-c1ccc([N+](=O)[O-])cc1 | 246.01 | > 10000
CN(C)c1ccc(C(=Cc2cc(-c3ccccc3)cc(-c3ccccc3)[o+]2)c2ccc(N(C)C)cc2)cc1 | 26.72 | 51.9
CCCCN(CCCC)S(=O)(=O)c1ccc(NC(=O)c2ccco2)cc1 | 35.28 | 377
Br.Cc1ccnc(Nc2nc(-c3ccccn3)cs2)c1 | 19.21 | 95.6
Nc1ccc(-c2nc3cc(Oc4ccc(Oc5ccc6[nH]c(-c7ccc(N)cc7)nc6c5)cc4)ccc3[nH]2)cc1 | 116.48 | 319
CCCCCC[P+](N(CCC)CCC)(N(CCC)CCC)N(CCC)CCC | 30.27 | 49.1
CCCCC(CC)C(=O)N1CCN(C(CC)c2nc3ccccc3c(=O)n2C)CC1 (centres undefined) | – | 231
CC(=O)N(C1=C(N(C)C)C(=O)c2ccccc2C1=O)c1ccc(F)cc1 | 23.8 | 57.3
CCCCCCCCn1c(C)[n+](CC)c2cc(C(=O)OCC)ccc21.[I-] | 63.77 | 990
O=C1c2ccccc2C2=Nc3ccccc3SC(c3cccc(F)c3)C12 (centres undefined) | 30.06 | 162
CCOC(=O)c1c(NC(C)=O)sc2c1CCN(C(C)C)C2 | 93.21 | 3010
CCOc1ccc(N(C(=O)C2COc3ccccc3O2)C(C(=O)NC2CCCCC2)c2cn(C)nc2C)cc1 (centres undefined) | 191.42 | > 10000
COc1ccc2c(C)nc(Nc3nc(C)cc(-c4ccccc4)n3)nc2c1 | 170.24 | 6660
Cc1cc(OC(C)C(=O)N2CCc3ccccc32)ccc1Cl (centres undefined) | 59.6 | 776
CCC(C)Nc1nc(NC(C)CC)nc(N2CCCCCC2)n1 (centres undefined) | 20.35 | 300
CCSc1ccc2ccccc2[n+]1CC.[I-] | 209.06 | > 10000
[Br-].c1ccc(-c2nn(-c3ccccc3)[n+](-c3ccccc3)n2)cc1 | 26.51 | 107
CCc1ccccc1N=C1c2c(cccc2[N+](=O)[O-])C(=O)C1C(C)=O (centres undefined) | 83.4 | 2030
O=C(Nc1ccc(-c2nc3ccccc3[nH]2)cc1)c1ccc(-c2ccc(Cl)cc2)o1 | – | 6650
c1ccc(OCCOc2ccc(Nc3c4ccccc4nc4ccccc34)cc2)cc1 | 41.33 | 559
CCN(CC)CCCN(Cc1cc2cc(OC)c(OC)cc2[nH]c1=O)C(=S)Nc1cccc(Cl)c1 | 60.54 | 162
Cc1cc(C(=O)Nc2cnn(Cc3ccc(Cl)cc3Cl)c2)no1 | 57.82 | 335
FC(F)(F)c1ccccc1NC(=S)N1CCCN(c2nc3ccc(Cl)cc3s2)CC1 | 91.85 | 1620
COc1ccccc1Cc1nc2ccccc2nc1SCC(=O)Nc1cccc(C(F)(F)F)c1 | 187.88 | > 10000

SMILES | Schizont size [um] | IC50 [nM]
N#CCSc1nc2ccccc2c2nc(CCc3c[nH]c4ccccc34)nn12 | 221.17 | > 10000
CCCCOc1ccc(C2C3CCCC=C3C(C#N)=C(N)C2(C#N)C#N)cc1 (centres undefined) | 213.66 | > 10000
CN1C(=O)N(C)C(NNC(N)=S)C1NNC(N)=S (centres undefined) | 117.53 | 15
CCC(C)(C)c1ccc(OCCCC[n+]2cccc(C)c2C)c(C(C)(C)CC)c1.[Br-] | 12.53 | 45.5
CCOC(=O)c1ccc(NC(=O)CSc2nc(NCc3ccccc3)c3ccccc3n2)cc1 | 69.2 | 38.1
CCNC(=O)C1CCN(c2cccc3c2C(=O)N(C2CCCCCCC2)C3=O)CC1 | 30.48 | 269
Brc1ccc(Nc2nc(NCc3ccco3)c3ccccc3n2)cc1 | 35.17 | 163
COc1cc(C(=O)Nc2ccc3nc4n(c(=O)c3c2)CCCCC4)cc(OC)c1OC | – | > 10000
COc1ccc(C2N(Cc3ccccc3)c3ccccc3N2Cc2ccccc2)cc1 | 30.79 | 121
CC(Oc1ccc(Cl)cc1Cl)c1nc(-c2ccc(NC(=O)c3cccs3)cc2)no1 (centres undefined) | 21.92 | 114
CCCCCCN(C(=O)COc1ccccc1)C(CC)c1nc2ccccc2c(=O)n1-c1cccc(Cl)c1 (centres undefined) | – | > 10000
CCN(CC)CCN(Cc1cc2ccc(C)cc2[nH]c1=O)C(=S)NC(C)c1ccccc1 (centres undefined) | 66.17 | 883
COc1ccc(C2CC(=O)C3=C(C2)NC(C)=C(C(=O)OC2CCCC2)C3c2cccc(C)c2)cc1OC (centres undefined) | 66.8 | 779
CCOC(=O)c1c(CNC)n(C)c2cc(Br)c(O)cc12.O=CO.O=CO | 175.56 | > 10000
O=C(NC(=C(Cl)Cl)[P+](c1ccccc1)(c1ccccc1)c1ccccc1)c1ccc(F)cc1 | 26.93 | 14.5
CCCCCCOc1ccc(NC(=O)c2cccs2)cc1 | 27.87 | 139
O=c1c2c([nH]c3ccccc13)CCCCCCCCCC2 | 25.15 | 99
CCOC(=O)c1cnc2ccc(OC)cc2c1Cl | 31 | 410
Cc1c(C#N)c2ccccc2n1CC(=O)Nc1ccc(Br)cc1 | 158.02 | > 10000
C1CCC(NP2(NC3CCCCC3)=NP(NC3CCCCC3)(NC3CCCCC3)=NP(NC3CCCCC3)(NC3CCCCC3)=N2)CC1 | 33.82 | 18.6
Cc1cc(N)c2ccccc2[n+]1CCCCCCCCCC[n+]1c(C)cc(N)c2ccccc21.[Cl-].[Cl-] [DEQUALINIUM CHLORIDE] | 40.29 | 566
CCCCCc1ccc(OCCCC[n+]2cccc(C)c2)c(CCCCC)c1.[Cl-] | 23.48 | 34.6
Cc1cc(NC(c2cccc(Br)c2)c2ccc3cccnc3c2O)no1 (centres undefined) | 16.28 | 147
O=C(C1CC1)N1CCc2cc(Br)cc(S(=O)(=O)N3CCCC3)c21 | 164.5 | > 10000
CC(C)c1nc(N2CCN(C(=O)Nc3ccccc3)CC2)c(C#N)c2c1COC(C)(C)C2 | 82.25 | 1020
O=C(Nc1ccc(C(F)(F)F)cc1)c1ccc(NCCCN2CCCCCC2)c([N+](=O)[O-])c1 | 74.21 | 450

SMILES | Schizont size [um] | IC50 [nM]
O=C(Nc1ccc2oc(-c3cccc4ccccc34)nc2c1)c1ccc([N+](=O)[O-])o1 | 13.99 | 72.5
Oc1c2c(nc3cc(-c4ccc(Br)cc4)nn13)CCCC2 | – | 499
CCCCCCN(C(=O)c1ccc(C(C)(C)C)cc1)C(CC)c1nc2ccccc2c(=O)n1-c1ccc(F)cc1 (centres undefined) | – | > 6910
CCOc1ccc(Nc2nc(NCc3ccccc3)c3ccccc3n2)cc1.Cl | 23.69 | 480
COc1cc(C(=O)N2N=C(c3c(-c4ccccc4)c4cc(Br)ccc4[nH]c3=O)CC2c2cccc([N+](=O)[O-])c2)cc(OC)c1OC (centres undefined) | 29.43 | 435
C/C=C/[P+](c1ccccc1)(c1ccccc1)c1ccccc1 | 26.09 | 49.4
CCc1noc(C)c1C(=O)NCCN1Cc2ccccc2OC(c2ccsc2)C1 (centres undefined) | 227.75 | > 10000
N#Cc1c2c(c(N3CCN(Cc4ccccc4)CC3)n3c1nc1ccccc13)CCC2 | 241.42 | > 10000
O=C(Nc1ccc(-c2nc3cc(NC(=O)c4cccc([N+](=O)[O-])c4)ccc3[nH]2)cc1)c1cccc([N+](=O)[O-])c1 | 101.45 | > 940
O=[N+]([O-])c1cc(C(F)(F)F)ccc1N1CCCN(C(=S)Nc2ccccc2)CC1 | 93.73 | 2230
CCCCCCCc1cc(O)c2c3c(c(=O)oc2c1)CCC(C)C3 (centres undefined) | 31.52 | 247
CCCCCC[n+]1ccccc1C=Cc1ccc(N(C)C)cc1.[I-] | 16.8 | 55.9
Cl.Clc1cccc(Nc2nc(NCc3ccco3)c3ccccc3n2)c1 | 36.64 | 383
Fc1ccc2nc(Nc3nc(-c4ccccn4)cs3)sc2c1 | 22.86 | 43.8
O=C(NC1CC1)C1CCN(c2cccc3c2C(=O)N(Cc2cccc(C(F)(F)F)c2)C3=O)CC1 | 24.01 | 29.3
COc1ccc2nc(-c3ccccc3)cc(NCCN(C)C)c2c1 | 69.1 | 570
Cc1nc([P+](c2ccccc2)(c2ccccc2)c2ccccc2)c(SCc2ccccc2)o1.[O-][Cl+3]([O-])([O-])[O-] | 31.83 | 33.5
CCOc1ccc(CN(C(=O)COc2ccc(Cl)cc2)C(C)CCCN(CC)CC)cc1.O=C(O)C(F)(F)F (centres undefined) | 55.32 | 20.4
COc1cccc(OC)c1C(=O)Nn1c(-c2cccc(C)c2)nc2ccccc2c1=O | – | > 10000
COc1cc(C(=O)NCCc2ccccn2)ccc1OC1CCN(CC(c2ccccc2)c2ccccc2)CC1 | – | 1280
Cc1ccc(-n2c(-c3ccccc3)cc(C=NNC(=O)c3cccc(-n4c(C)ccc4C)c3)c2-c2ccccc2)cc1 | 30.06 | 47.9
CCOC(=O)C1=C(C)NC2=C(C(=O)C(C(=O)OCC)C(c3ccc(OC)cc3)C2)C1c1ccc(OC)c(OC)c1 (centres undefined) | 86.53 | 240
CCCCN(CCCC)[P+](N(CCCC)CCCC)(N(CCCC)CCCC)N(CCCC)CCCC | 24.32 | 11.5
CCN1CCN(c2cc(C)c3cc(NC(=O)c4cc(OC)cc(OC)c4)ccc3n2)CC1 | 113.77 | 3740
